Experimental data taken from ChEMBL document CHEMBL4706624, “Synthesis and evaluation of new quinazoline-benzimidazole hybrids as potent anti-microbial agents against multidrug resistant Staphylococcus aureus and Mycobacterium tuberculosis” (Eur J Med Chem, 2021).
≈ marks a conversion by molar mass, not a printed value.

What was measured:
[1] = test system: Staphylococcus aureus; test: Antibacterial activity against methicillin-resistant Staphylococcus aureus NR119 measured after 16 to 18 hrs; assay type: functional; conditions: time 16-18 hrs
Outline: (§1)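 Broth microdilution MIC. Strains grown on MHA; a single colony was grown overnight in CA-MHB at 37 °C with shaking for 18–24 h. Cultures were diluted by OD600 to ~10⁶ cfu/mL and exposed to compound at […]. Plates were incubated at 37 °C for 16-18 h. MIC = lowest concentration with no visible growth. Levofloxacin was the reference. Three independent runs, each in duplicate.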

[2] = test system: Staphylococcus aureus; test: Antibacterial activity against methicillin-resistant Staphylococcus aureus NR10186 measured after 16 to 18 hrs; assay type: functional; conditions: time 16-18 hrs; outline: as §1
[3] = test system: Staphylococcus aureus; test: Antibacterial activity against methicillin-resistant Staphylococcus aureus NR10193 measured after 16 to 18 hrs; assay type: functional; conditions: time 16-18 hrs; outline: as §1
[4] = Cytotoxicity against African green monkey Vero cells assessed as reduction in cell viability measured after 72 hrs by MTT assay; assay type: cell-based; conditions: chlorocebus sabaeus
Outline: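 Vero cells (ATCC CCL-81), ~10³ cells/well, held 24 h at 37 °C in 5% CO₂. Compound at 100–5 mg/L for 72 h. MTT was added for 4 h, formazan dissolved in DMSO, OD read at 540 nm. CC50 = concentration giving 50% viability reduction. Doxorubicin was the positive control. Triplicate.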

[5] = Selectivity index, ratio of CC50 for cytotoxicity against African green monkey Vero cells to MIC for antibacterial activity against Staphylococcus aureus ATCC 29213; assay type: toxicity, cell-based; conditions: read-out: Selectivity Index
Outline: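 SI = Vero CC50 (MTT, 72 h) divided by MIC against S. aureus ATCC 29213 (CA-MHB broth microdilution, 16-18 h, 37 °C).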

[6] = test system: Staphylococcus aureus; test: Antibacterial activity against methicillin-resistant Staphylococcus aureus NR10194 measured after 16 to 18 hrs; assay type: functional; conditions: time 16-18 hrs; outline: as §1
[7] = test system: Staphylococcus aureus; test: Antibacterial activity against methicillin-resistant Staphylococcus aureus NR100 measured after 16 to 18 hrs; assay type: functional; conditions: time 16-18 hrs; outline: as §1
[8] = test system: Klebsiella pneumoniae; test: Antibacterial activity against Klebsiella pneumoniae BAA-1705 measured after 16 to 18 hrs; assay type: functional; conditions: ATCC BAA-1705, time 16-18 hrs; outline: as §1
[9] = test system: Staphylococcus aureus; test: Antibacterial activity against methicillin-resistant Staphylococcus aureus NR10129 measured after 16 to 18 hrs; assay type: functional; conditions: time 16-18 hrs; outline: as §1
[10] = test system: Staphylococcus aureus; test: Antibacterial activity against vancomycin-resistant Staphylococcus aureus VRS12 measured after 16 to 18 hrs; assay type: functional; conditions: time 16-18 hrs; outline: as §1
[11] = test system: Staphylococcus aureus; test: Antibacterial activity against vancomycin-resistant Staphylococcus aureus VRS4 measured after 16 to 18 hrs; assay type: functional; conditions: time 16-18 hrs; outline: as §1
[12] = test system: Acinetobacter baumannii; test: Antibacterial activity against Acinetobacter baumannii BAA1605 measured after 16 to 18 hrs; assay type: functional; conditions: time 16-18 hrs; outline: as §1
[13] = test system: Escherichia coli; test: Antibacterial activity against Escherichia coli ATCC 25922 measured after 16 to 18 hrs; assay type: functional; conditions: time 16-18 hrs; outline: as §1
[14] = test system: Staphylococcus aureus; test: Antibacterial activity against Staphylococcus aureus ATCC 29213 measured after 16 to 18 hrs; assay type: functional; conditions: time 16-18 hrs; outline: as §1
[15] = test system: Staphylococcus aureus; test: Antibacterial activity against methicillin-resistant Staphylococcus aureus NR10192 measured after 16 to 18 hrs; assay type: functional; conditions: time 16-18 hrs; outline: as §1
[16] = test system: Staphylococcus aureus; test: Antibacterial activity against vancomycin-resistant Staphylococcus aureus VRS1 measured after 16 to 18 hrs; assay type: functional; conditions: time 16-18 hrs; outline: as §1
[17] = test system: Pseudomonas aeruginosa; test: Antibacterial activity against Pseudomonas aeruginosa ATCC 27853 measured after 16 to 18 hrs; assay type: functional; conditions: time 16-18 hrs; outline: as §1
[18] = test system: Staphylococcus aureus; test: Antibacterial activity against methicillin-sensitive Staphylococcus aureus ATCC 29213 measured after 16 to 18 hrs; assay type: functional; conditions: time 16-18 hrs; outline: as §1
[19] = test system: Staphylococcus aureus; test: Antibacterial activity against methicillin-resistant Staphylococcus aureus NR10198 measured after 16 to 18 hrs; assay type: functional; conditions: time 16-18 hrs; outline: as §1
[20] = test system: Staphylococcus aureus; test: Antibacterial activity against methicillin-resistant Staphylococcus aureus NR10191 measured after 16 to 18 hrs; assay type: functional; conditions: time 16-18 hrs; outline: as §1
[21] = test system: Mycobacteroides abscessus; test: Antimycobacterial activity against Mycobacterium abscessus ATCC 19977 by broth microdilution method; assay type: functional
Outline: (§2)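 Broth microdilution MIC in Middlebrook 7H9 with 10% ADC-Tween-80 (BSA, dextrose, 0.2% glycerol, 0.05% Tween-80). Inoculum ~10⁶ cfu/mL set by OD600. Compounds were twofold serially diluted, 0.0064–0.00005 g/100 mL (DMSO stocks). Presto blue resazurin dye was used as read-out. MIC = lowest concentration inhibiting visible growth. Triplicate runs, each in duplicate.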

[22] = test system: Mycobacteroides chelonae; test: Antimycobacterial activity against Mycobacterium chelonae ATCC 35752 by broth microdilution method; assay type: functional; outline: as §2
[23] = test system: Mycolicibacterium fortuitum; test: Antimycobacterial activity against Mycobacterium fortuitum ATCC 6841 by broth microdilution method; assay type: functional; outline: as §2
[24] = test system: Mycobacterium tuberculosis; test: Antitubercular activity against Mycobacterium tuberculosis H37Rv ATCC 27294 measured after 7 days by broth microdilution method; assay type: functional; conditions: H37Rv ATCC 27294, 168 h, time 7 day
Outline: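 H37Rv in Middlebrook 7H9 with 10% ADC, 0.2% glycerol, 0.05% Tween-80. Inoculum ~10⁶ cfu/mL set by OD600. Twofold serial dilutions, 0.0064–0.00005 g/100 mL. Incubated at 37 °C for 7 days, then Presto blue resazurin read-out. MIC = lowest concentration inhibiting visible growth. Triplicate runs, each in duplicate.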

Structure (SMILES)	MIC [1]	MIC [2]	MIC [3]	CC50 at 72 h [4]	selectivity ratio [5]	MIC [6]	MIC [7]	MIC [8]	MIC [9]	MIC [10]	MIC [11]	MIC [12]	MIC [13]	MIC [14]	MIC [15]	MIC [16]	MIC [17]	MIC [18]	MIC [19]	MIC [20]	further results
Fc1ccc2[nH]c(-c3ccc(Nc4nc(-c5ccc(Cl)cc5)nc5ccccc45)cc3)nc2c1	4 µg/mL (≈ 8.59 µM)	4 µg/mL (≈ 8.59 µM)	8 µg/mL (≈ 17.2 µM)	50 µg/mL (≈ 107 µM)	12.5	4 µg/mL (≈ 8.59 µM)	4 µg/mL (≈ 8.59 µM)	> 64 µg/mL	4 µg/mL (≈ 8.59 µM)	4 µg/mL (≈ 8.59 µM)	2 µg/mL (≈ 4.29 µM)	> 64 µg/mL	> 64 µg/mL	4 µg/mL (≈ 8.59 µM)	2 µg/mL (≈ 4.29 µM)	4 µg/mL (≈ 8.59 µM)	> 64 µg/mL	4 µg/mL (≈ 8.59 µM)	8 µg/mL (≈ 17.2 µM)	8 µg/mL (≈ 17.2 µM)	–
Clc1ccc2[nH]c(-c3ccc(Nc4nc(-c5ccccc5)nc5ccccc45)cc3)nc2c1	8 µg/mL (≈ 17.9 µM)	8 µg/mL (≈ 17.9 µM)	16 µg/mL (≈ 35.7 µM)	100 µg/mL (≈ 223 µM)	12.5	8 µg/mL (≈ 17.9 µM)	8 µg/mL (≈ 17.9 µM)	> 64 µg/mL	8 µg/mL (≈ 17.9 µM)	8 µg/mL (≈ 17.9 µM)	8 µg/mL (≈ 17.9 µM)	> 64 µg/mL	> 64 µg/mL	8 µg/mL (≈ 17.9 µM)	8 µg/mL (≈ 17.9 µM)	4 µg/mL (≈ 8.93 µM)	> 64 µg/mL	8 µg/mL (≈ 17.9 µM)	4 µg/mL (≈ 8.93 µM)	16 µg/mL (≈ 35.7 µM)	MIC [21]: > 64 µg/mL; MIC [22]: 32 µg/mL (≈ 71.4 µM); MIC [23]: 32 µg/mL (≈ 71.4 µM); MIC [24]: 32 µg/mL (≈ 71.4 µM)
Clc1ccc(-c2nc(Nc3ccc(-c4nc5ccccc5[nH]4)cc3)c3ccccc3n2)cc1	32 µg/mL (≈ 71.4 µM)	16 µg/mL (≈ 35.7 µM)	8 µg/mL (≈ 17.9 µM)	50 µg/mL (≈ 112 µM)	12.5	8 µg/mL (≈ 17.9 µM)	8 µg/mL (≈ 17.9 µM)	> 64 µg/mL	8 µg/mL (≈ 17.9 µM)	8 µg/mL (≈ 17.9 µM)	8 µg/mL (≈ 17.9 µM)	> 64 µg/mL	> 64 µg/mL	4 µg/mL (≈ 8.93 µM)	4 µg/mL (≈ 8.93 µM)	4 µg/mL (≈ 8.93 µM)	> 64 µg/mL	8 µg/mL (≈ 17.9 µM)	8 µg/mL (≈ 17.9 µM)	8 µg/mL (≈ 17.9 µM)	–
c1ccc(-c2nc(Nc3ccc(-c4nc5ccccc5[nH]4)cc3)c3ccccc3n2)cc1	8 µg/mL (≈ 19.3 µM)	8 µg/mL (≈ 19.3 µM)	16 µg/mL (≈ 38.7 µM)	80 µg/mL (≈ 193 µM)	10	8 µg/mL (≈ 19.3 µM)	32 µg/mL (≈ 77.4 µM)	> 64 µg/mL	16 µg/mL (≈ 38.7 µM)	16 µg/mL (≈ 38.7 µM)	8 µg/mL (≈ 19.3 µM)	> 64 µg/mL	> 64 µg/mL	8 µg/mL (≈ 19.3 µM)	32 µg/mL (≈ 77.4 µM)	8 µg/mL (≈ 19.3 µM)	> 64 µg/mL	8 µg/mL (≈ 19.3 µM)	4 µg/mL (≈ 9.67 µM)	16 µg/mL (≈ 38.7 µM)	MIC [21]: > 64 µg/mL; MIC [22]: > 64 µg/mL; MIC [23]: > 64 µg/mL; MIC [24]: > 64 µg/mL
